Experimental data from publication PMC6062249 (Toxicology Research, 2016).
Where two headings read alike, the source gives them in different places.

How the values were obtained:
human recombinant CYP1A1 = target: T1, human recombinant CYP1A1 (Homo sapiens, UniProt P04798); experiment: EROD activity of microsomes containing human recombinant CYP1A1; assay type: biochemical
T1 sequence (P04798 1-512): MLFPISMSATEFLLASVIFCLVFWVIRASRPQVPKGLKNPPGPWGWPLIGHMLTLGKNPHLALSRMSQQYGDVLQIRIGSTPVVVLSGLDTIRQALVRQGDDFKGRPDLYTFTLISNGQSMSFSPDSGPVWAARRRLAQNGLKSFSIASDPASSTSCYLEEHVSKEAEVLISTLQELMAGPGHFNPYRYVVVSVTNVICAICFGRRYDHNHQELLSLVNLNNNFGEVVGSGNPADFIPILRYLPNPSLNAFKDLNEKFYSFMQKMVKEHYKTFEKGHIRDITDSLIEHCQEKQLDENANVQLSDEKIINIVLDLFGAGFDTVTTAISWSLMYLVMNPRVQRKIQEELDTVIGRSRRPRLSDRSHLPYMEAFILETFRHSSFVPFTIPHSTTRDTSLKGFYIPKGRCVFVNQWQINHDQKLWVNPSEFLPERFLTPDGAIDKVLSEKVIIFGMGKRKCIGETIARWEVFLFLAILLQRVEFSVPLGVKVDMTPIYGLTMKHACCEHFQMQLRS
Outline: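 Microsomes containing recombinant human CYP1A1 (2.5 nM) with NADPH-P450 reductase were pre-incubated 5 min with test compound (0.00064–20 μM) or DMSO (final <0.5%). 7-Ethoxyresorufin (0.5 μM) and NADPH (0.4 mM) were then added. Resorufin formation was followed kinetically at 535/590 nm, every 2 s, in triplicate. DMSO control was set as 100% and the no-NADPH reaction as 0%; IC50 was fitted by nonlinear regression.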

[1] = test system: TCDD induced CYP1-dependent EROD activity in HaCaT cells; experiment: TCDD-induced cellular EROD activity in HaCaT cells, co-exposure with oxy-PAH; assay type: cell-based, human; conditions: TCDD 5 nM + 0.1-10 μM oxy-PAH, 6, 12, 24 h
Outline: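 Confluent HaCaT cells were co-exposed to TCDD (5 nM) alone or with 0.1, 1.0 or 10 μM test compound for 6, 12 and 24 h. After a PBS rinse, cells were incubated 20 min at 37 °C with 2 μM 7-ethoxyresorufin in 50 mM sodium phosphate, pH 8.0, and stopped with cold fluorescamine. Resorufin (535/590 nm) was read in triplicate and normalized to fluorescamine protein signal. Activity is % of TCDD alone.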

[2] = test system: CYP1A1 mRNA in HaCaT cells; experiment: CYP1A1 gene expression by qRT-PCR in HaCaT cells, single exposure; assay type: cell-based, human; conditions: 6 h; for reduction of CYP1A1 mRNA levels compared to DMSO control: dose-dependent, 0.1-10 μM
Outline: (§1)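 Confluent HaCaT cells (seeded 1 × 10^4/well, grown 3 d) were exposed in fresh DMEM to 0.1, 1.0 or 10 μM test compound or DMSO for 6 h. One-step SYBR Green RT-PCR used cell lysate directly with 200 nM primers. Cycling was 48 °C 30 min, 95 °C 10 min, then 40 × (95 °C 15 s, 60 °C 1 min), with melt curve. Expression is 2^–ΔΔCt normalized to B2M; three experiments in duplicate. Calls required p < 0.05 (two-way ANOVA, Bonferroni) and >2-fold versus DMSO; strong inducer was ≥20-fold.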

[3] = test system: CYP1B1 mRNA in HaCaT cells; experiment: CYP1B1 gene expression by qRT-PCR in HaCaT cells, single exposure; assay type: cell-based, human; conditions: 6 h; for reduction of CYP1B1 mRNA levels compared to DMSO control: dose-dependent, 0.1-10 μM
Outline: as §1

CYP1 = conditions: read-out: reported IC50 values, CYP1 inhibition; cited from earlier work
[4] = test system: TCDD induced CYP1 mRNA (CYP1A1 and 1B1) in HaCaT cells; experiment: TCDD-induced CYP1 mRNA; assay type: cell-based, human; conditions: TCDD 5 nM + 0.1-10 μM oxy-PAH, 6 h
Outline: (§2)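 Confluent HaCaT cells were exposed for 6 h to TCDD (5 nM) alone or with 0.1, 1.0 or 10 μM test compound. CYP1A1 and CYP1B1 mRNA were measured by one-step SYBR Green RT-PCR on cell lysate with 200 nM primers. Quantification used 2^–ΔΔCt with B2M as reference; three experiments in duplicate. Levels are % of TCDD-alone mRNA (100%). Strong inhibitor meant p < 0.05 at ≤1 μM; inhibitor meant p < 0.05 at 10 μM (two-way ANOVA, Bonferroni).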

[5] = test system: CYP1-dependent EROD activity in HaCaT cells; experiment: Cellular CYP1-dependent EROD activity in HaCaT cells, single exposure; assay type: cell-based, human; conditions: HaCaT cells, 0.1, 1.0 or 10 μM, 3-48 h
Outline: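 Confluent HaCaT cells were exposed to 0.1, 1.0 or 10 μM test compound, B[a]P or DMSO for 3, 6, 24 and 48 h. Medium was removed and cells rinsed with PBS, then incubated 20 min at 37 °C with 2 μM 7-ethoxyresorufin in 50 mM sodium phosphate, pH 8.0. The reaction was stopped with cold fluorescamine (0.15 mg/mL in acetonitrile). Resorufin was read at 535/590 nm in triplicate and normalized to protein (fluorescamine, 390/485 nm).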

HaCaT cells = experiment: Alamar Blue cell viability assay; assay type: cell-based, human; conditions: 10 μM, alone or with TCDD 5 nM, 24 h
Outline: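 HaCaT keratinocytes were grown in DMEM with 10% FBS at 37 °C, 5% CO2, seeded at 1 × 10^4 cells/well and cultured 3 d to high confluency. Cells were exposed in fresh DMEM to test compound alone or with TCDD (5 nM), with 0.1–0.18% DMSO as solvent control. Afterwards, 10% AlamarBlue in DMEM was added for 1 h at 37 °C and fluorescence read at 560/590 nm. Viability is given as % of DMSO control, from three separate experiments.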

[6] = test system: TCDD induced CYP1A1 mRNA in HaCaT cells; experiment: TCDD-induced CYP1A1 mRNA in HaCaT cells, co-exposure with oxy-PAH; assay type: cell-based, human; conditions: TCDD 5 nM + 1 μM oxy-PAH, 6 h
Outline: as §2

[7] = test system: TCDD induced CYP1B1 mRNA in HaCaT cells; experiment: TCDD-induced CYP1B1 mRNA in HaCaT cells, co-exposure with oxy-PAH; assay type: cell-based, human; conditions: TCDD 5 nM + 1 μM oxy-PAH, 6 h
Outline: as §2

[8] = IC50, inhibition of CYP1A1-mediated EROD activity, human recombinant CYP1A1 2.5 nM, 7-ethoxyresorufin 0.5 μM, NADPH 0.4 mM, 5 min pre-incubation

Structure (SMILES): O=C1CCc2ccccc21 [1-INO, 1-Indanone]
- IC50 (human recombinant CYP1A1; [8]): > 10000 nM

Structure (SMILES): O=C1C(=O)c2cccc3cccc1c23 [1,2-ACNQ, acenaphthylene-1,2-quinone]
- IC50 (human recombinant CYP1A1; [8]): > 10000 nM

Structure (SMILES): O=C1c2ccccc2C(=O)c2ccccc21 [9,10-AQ, anthracene-9,10-quinone]
- inhibition of TCDD-mediated EROD activity (in words) [1]: significant inhibition
- IC50 (human recombinant CYP1A1; [8]): > 10000 nM
- reduction of CYP1A1 mRNA levels compared to DMSO control [2]: up to 15 fold
- reduction of CYP1B1 mRNA levels compared to DMSO control [3]: up to 15 fold

Structure (SMILES): c1ccc2c(c1)ccc1nc3ccc4ccccc4c3cc12 [dibenz[a,j]acridine]
- IC50 (CYP1): < 100 nM

Structure (SMILES): Clc1cc2c(cc1Cl)Oc1cc(Cl)c(Cl)cc1O2 [TCDD, 2,3,7,8-Tetrachlorodibenzo-p-dioxin, reference compound]
- increase of CYP1A1 mRNA levels compared to DMSO control ([2]; TCDD alone 5 nM): 138 fold
- increase of CYP1B1 mRNA levels compared to DMSO control ([3]; TCDD alone 5 nM): 36 fold

Structure (SMILES): O=C1c2ccccc2C(=O)c2cc3ccccc3cc21 [5,12-NQ, naphthacene-5,12-quinone]
- inhibition of TCDD-mediated EROD activity (in words) [1]: significant inhibition
- increase of CYP1A1 mRNA levels compared to DMSO control ([2]; 0.1-10 μM oxy-PAH): up to 60 fold
- increase of CYP1B1 mRNA levels compared to DMSO control ([3]; 0.1-10 μM oxy-PAH): ≤ 40 fold
- effect on TCDD-induced CYP1A1 and 1B1 expression levels (in words) [4]: no effect at all

Structure (SMILES): Cc1ccc2c(c1)C(=O)c1ccccc1C2=O [2-MAQ, 2-methylanthracene-9,10-quinone]
- induction of cellular EROD activity (in words) [5]: significantly increased levels of enzyme activity compared to the DMSO control but lower than B[a]P

Structure (SMILES): c1ccc2cc3c(ccc4ccccc43)cc2c1 [benz[a]anthracene]
- IC50 (CYP1): < 100 nM

Structure (SMILES): O=C1C=Cc2cccc3cccc1c23 [1H-PHO, 1H-phenalen-1-one]
- IC50 (human recombinant CYP1A1; [8]): > 10000 nM

Structure (SMILES): O=c1c2cccc3ccc4cccc1c4c32 [4H-CPO, 4H-Cyclopenta[def]phenanthrene-4-one]
- induction of cellular EROD activity (in words) [5]: significantly increased levels of enzyme activity compared to the DMSO control but lower than B[a]P
- IC50 (human recombinant CYP1A1; [8]): 320 nM
- reduction of CYP1A1 mRNA levels compared to DMSO control [2]: up to 15 fold
- reduction of CYP1B1 mRNA levels compared to DMSO control [3]: up to 15 fold

Structure (SMILES): O=C1c2ccccc2C(=O)c2c1ccc1ccccc21 [7,12-BAQ, benz[a]anthracene-7,12-quinone]
- inhibition of TCDD-mediated EROD activity (in words) [1]: most potent inhibitors
- IC50 (human recombinant CYP1A1; [8]): 37 nM
- increase of CYP1A1 mRNA levels compared to DMSO control ([2]; 0.1-10 μM oxy-PAH): up to 60 fold
- increase of CYP1B1 mRNA levels compared to DMSO control ([3]; 0.1-10 μM oxy-PAH): ≤ 40 fold
- effect on TCDD-induced CYP1A1 and 1B1 expression levels (in words) [4]: no effect at all

Structure (SMILES): O=C1c2ccccc2-c2cccc3cccc1c23 [7H-BAO, 7H-benz[de]anthracene-7-one]
- IC50 (human recombinant CYP1A1; [8]): 770 nM

Structure (SMILES): c1cc2ccc3cccc4ccc(c1)c2c34 [pyrene]
- IC50 (CYP1): < 100 nM

Structure (SMILES): O=C1c2ccccc2-c2ccccc21 [9-FLO, 9-fluorenone]
- IC50 (human recombinant CYP1A1; [8]): 3000 nM

Structure (SMILES): O=c1cc(-c2ccccc2)oc2c1ccc1ccccc12 [αNF, α-Naphthoflavone]
- IC50 (CYP1): < 100 nM

Structure (SMILES): O=C1C(=O)c2ccccc2-c2ccccc21 [9,10-PQ, phenanthrene-9,10-quinone]
- cytotoxicity (Alamar Blue viability, in words) (HaCaT cells): increased cytotoxicity

Structure (SMILES): Cc1cc2c(cc1C)C(=O)c1ccccc1C2=O [2,3-DMAQ, 2,3-dimethylanthracene-9,10-quinone]
- induction of cellular EROD activity (in words) [5]: significantly increased levels of enzyme activity compared to the DMSO control but lower than B[a]P
- inhibition of TCDD-mediated EROD activity (in words) [1]: significant inhibition
- reduction of TCDD-induced CYP1A1 mRNA levels [6]: around 50%
- IC50 (human recombinant CYP1A1; [8]): 2100 nM
- reduction of TCDD-induced CYP1B1 mRNA levels [7]: around 50%

Structure (SMILES): O=C1c2ccccc2-c2ccc3ccccc3c21 [BFLO, benzo[a]fluorenone]
- inhibition of TCDD-mediated EROD activity (in words) [1]: most potent inhibitors
- reduction of TCDD-induced CYP1A1 mRNA levels [6]: around 50%
- IC50 (human recombinant CYP1A1; read-out: IC50, inhibition of CYP1A1-mediated EROD activity, human recombinant CYP1A1 2.5 nM, 7-ethoxyresorufin 0.5 μM, NADPH 0.4 mM, 5 min pre-incubation): 61 nM
- increase of CYP1A1 mRNA levels compared to DMSO control ([2]; 0.1-10 μM oxy-PAH): up to 60 fold
- increase of CYP1B1 mRNA levels compared to DMSO control ([3]; 0.1-10 μM oxy-PAH): ≤ 40 fold
- reduction of TCDD-induced CYP1B1 mRNA levels [7]: around 50%

Structure (SMILES): O=C1c2cccc3ccc4ccc5cccc1c5c4c23 [6H-BPO, 6H-benzo[cd]pyren-6-one]
- induction of cellular EROD activity (in words) [5]: significantly increased levels of enzyme activity compared to the DMSO control but lower than B[a]P
- inhibition of TCDD-mediated EROD activity (in words) [1]: significant inhibition
- reduction of TCDD-induced CYP1A1 mRNA levels [6]: around 50%
- cytotoxicity (Alamar Blue viability, in words) (HaCaT cells): not associated with increased cytotoxicity
- reduction of CYP1A1 mRNA levels compared to DMSO control [2]: up to 15 fold
- reduction of CYP1B1 mRNA levels compared to DMSO control [3]: up to 15 fold
- reduction of TCDD-induced CYP1B1 mRNA levels [7]: around 50%

Structure (SMILES): O=C1C=CC(=O)c2c1ccc1c2ccc2ccccc21 [1,4-CHRQ, chrysene-1,4-quinone]
- induction of cellular EROD activity (in words) [5]: did not induce EROD activity
- IC50 (human recombinant CYP1A1; [8]): 6200 nM
- increase of CYP1A1 mRNA levels compared to DMSO control ([2]; 0.1-10 μM oxy-PAH): up to 60 fold
- increase of CYP1B1 mRNA levels compared to DMSO control ([3]; 0.1-10 μM oxy-PAH): ≤ 40 fold
- effect on TCDD-induced CYP1A1 and 1B1 expression levels (in words) [4]: no effect at all
